Bioassay records as filed in PubChem BioAssay.
EBI2 block – blocks human EBI2 receptor beta-arrestin signaling. 360,000 compounds, 0.81% hits. EBI2 beta-arrestin recruitment, luminescence, 7a,25-OHC stimulated. inhibition, % at 5 µM. P32249. AID 651636; in the data active = inhibition above about 38%;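 note: enzyme fragment complementation signal reports receptor beta-arrestin coupling in cells; 0% = agonist plus DMSO wells and 100% = wells without agonist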
MC4R ag barr – agonists of human melanocortin 4 receptor (MC4R) beta-arrestin | U2OS MC4R beta-arrestin complementation, luminescence; percent of melanotan II response, DMSO zero | activation, % at 8.9 µM | 360,000 compounds, 0.98% hits | AID 540308;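 active = activation above a per-plate cutoff, the mean activation of sample wells on that plate plus 3 SD, cut at about 8% in these data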
MC4R antag cAMP – human MC4R antagonism in cAMP assay. MC4R-expressing cells, MTII-stimulated cAMP, LANCE TR-FRET. inhibition, % at 6.5 µM. 360,000 compounds, 0.48% hits. AID 540295;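 active = inhibition above its plate's cutoff, the mean of tested wells on that plate plus 3 SD, cut at about 29% in these data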;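 note: 0% = Melanotan II alone and 100% = Melanotan II plus saturating MCL0020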
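Assay system: U2OS-MC4R stable cell line; Also added: Melanotan II; Technique: Eu-cAMP/anti-cAMP TR-FRET, emission 671 nm; Times: 30-min compound, 1-h challenge, 1-h detection, room temperature.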
HTR2A ag – activates the mouse 5-HT2A serotonin receptor. CHO-K1 mHTR2A beta-arrestin complementation, luminescence; percent of 30 µM serotonin response. activation, % at 7.6 µM. 360,000 compounds, 0.66% hits. AID 624169;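 active = activation above a run cutoff, the mean activation of all tested compounds plus 3 SD, cut at about 14% in these data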;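 note: 0% = plate median of compound wells and 100% = 30 µM serotonin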
Target sequence (P35363 whole entry, looked up): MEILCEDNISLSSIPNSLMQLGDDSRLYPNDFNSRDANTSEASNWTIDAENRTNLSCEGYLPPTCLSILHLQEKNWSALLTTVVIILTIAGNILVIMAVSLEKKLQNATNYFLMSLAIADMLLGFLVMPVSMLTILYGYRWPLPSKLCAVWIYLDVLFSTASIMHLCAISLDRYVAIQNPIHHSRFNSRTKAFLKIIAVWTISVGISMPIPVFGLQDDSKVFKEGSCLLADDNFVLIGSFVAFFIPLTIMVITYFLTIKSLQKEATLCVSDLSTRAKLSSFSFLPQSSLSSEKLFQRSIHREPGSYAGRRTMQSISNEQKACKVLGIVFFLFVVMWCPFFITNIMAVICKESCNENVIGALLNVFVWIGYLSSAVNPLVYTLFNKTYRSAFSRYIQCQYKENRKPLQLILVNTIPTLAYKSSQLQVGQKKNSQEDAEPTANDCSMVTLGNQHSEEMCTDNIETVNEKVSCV
EBI2 antag conf – confirmation of human EBI2 receptor antagonists; shares compounds with EBI2 block; EBI2 beta-arrestin luminescence, 7a,25-OHC antagonism; inhibition, % at 5 µM; 2,400 compounds, 29% hits;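 active = inhibition of at least 50%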
EBI2 ag – activates EBI2, counter-screen for EBI2 antagonists; AID 652000; 2,400 tested, under 10 active; EBI2-expressing cells, agonist mode, luminescence, 60 min; 0% vehicle, 100% 7α,25-dihydroxycholesterol control; activation, % at 5 µM; shares compounds with EBI2 block;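 active = activation of at least 50%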
bGal counter – counter-screen for EBI2 antagonists: E. coli beta-galactosidase inhibition; shares compounds with EBI2 block; purified beta-galactosidase, luminescent Galacton Star, 15 min; inhibition, % at 5 µM; 2,400 compounds, 1% hits; AID 652176;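 active = replicate-average signal at least 3 plate SD below neutral wells, shown as high inhibition, flagging enzyme-inhibiting false positives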;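 note: 0% = DMSO wells with enzyme and 100% = wells lacking enzyme; higher means stronger loss of beta-gal luminescence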
* marks the source's active call; other numbers are inactive results; . = no result given. This is a sample that favours compounds with a hit; in the whole collection about 2.8% have one here.

SMILES	EBI2 block	MC4R ag barr	MC4R antag cAMP	HTR2A ag	EBI2 antag conf	EBI2 ag	bGal counter
Cc1ccc(C(=O)N2CCN(c3ccc(NC(=S)NC(=O)c4cccs4)cc3)CC2)cc1	38	-1	-1	3	.	.	.
Cc1ccc(NC(=O)c2ccc(NS(=O)(=O)c3c(C)noc3C)cc2)cc1C	48*	-2	3	-9	12	3	-12
COc1cnc(SCc2ccc(Cl)cc2Cl)nc1Cl	4	-2	-4	0	.	.	.
C[C@H]1CN([C@@H](C)CO)C(=O)CCCn2nncc2CO[C@H]1CN(C)C(=O)Nc1ccnc(N2CCOCC2)c1	-5	-1	4	2	.	.	.
CC(=O)Nc1ccc(C(=O)N2CCCCC2c2cc(C(=O)Nc3ccccc3Cl)no2)cc1 (configuration not stated)	3	0	14	-7	.	.	.
O=C(Nc1ccc(F)cc1F)c1ccc2nc(N3CCOCC3)sc2c1	2	-2	9	-3	.	.	.
COc1ccc(OC)c(C(C)NC(=O)C(C)n2cc([N+](=O)[O-])cn2)c1 (configuration not stated)	-10	-2	15	-1	.	.	.
Cc1cc(Cl)cc(Cl)c1OCCOc1cccc2cccnc12	56*	2	-5	3	39	4	1
Cc1ccc(OCC(=O)Nc2ccc(N3CCOCC3)cc2)cc1	11	-1	-6	-2	.	.	.
CC(C)C[C@@H](CN1CCC[C@@H]1CN1C(=S)NC[C@@H]1Cc1ccccc1)N1C[C@H](Cc2ccc(O)cc2)N(CC2CCCCCC2)C1=S	58*	.	.	-4	17	-1	-10
COc1cc(Cl)c(C)cc1NC(=O)c1ccc2c(SCC(=O)O)c3c(nc2c1)CCCC3	-8	0	5	2	.	.	.
Cc1ccc2nc3n(c(=O)c2c1)-c1cc2ccccc2cc1C(=O)NC3Cc1ccccc1 (configuration not stated)	54*	3	-1	0	34	0	-14
CNC(=S)N1N=C(c2ccc(Br)cc2)CC1c1ccc(OC)cc1 (configuration not stated)	88*	0	10	-2	87*	-1	-21
CCN1C(=O)/C(=C/c2nc3ccccc3c(=O)n2-c2ccccc2)c2ccccc21	45*	1	5	5	51*	2	-1
Cc1cccc(C)c1NC(=O)C(=O)NCCOc1ccc(Cl)cc1	51*	-1	1	-5	25	1	4
CCN(CC(=O)Nc1c(F)cccc1F)C(=O)/C=C/c1ccc(C)cc1	94*	1	13	1	80*	-1	-6
CCOC(=O)c1noc(C)c1C(=O)Nc1nccs1	-12	0	4	0	.	.	.
CCC1NC(=O)c2cc3ccccc3cc2-n2c1nc1cc(C)cc(C)c1c2=O (configuration not stated)	86*	0	5	6	69*	-1	-11
COc1cccc(C2=CC(=O)C[C@H](c3ccc(Cl)cc3)C2)c1OC	62*	1	8	1	41	0	12
CC(=O)Nc1cccc(/C(C)=N/N2C(C)CCCC2C)c1 (configuration not stated)	14	0	6	1	.	.	.
COc1ccc(NC(=S)NNC(=S)Nc2cccc(C(F)(F)F)c2)cc1	29	1	-1	-6	.	.	.
CCc1ccc(OCCNC(=O)c2ccc(S(=O)(=O)N(C)C)cc2)cc1	64*	-2	8	2	41	-1	-9
COc1ccc([C@H]2CC(=O)C=C(c3ccc(C)c(F)c3)C2)cc1	53*	-2	5	-8	46	2	-2
CCCN(C)C1CN(Cc2cn(Cc3ccc(C)cc3)nn2)S(=O)(=O)C1 (configuration not stated)	-4	.	.	10	.	.	.
CC(CCc1ccccc1)NC(=O)COC(=O)c1ccc([N+](=O)[O-])cc1 (configuration not stated)	-10	-1	8	2	.	.	.
Cc1ccc(S(=O)(=O)N2CCN(C(=O)/C=C/c3ccccc3)CC2)cc1C	89*	-2	11	13	76*	-1	-8
CCOc1ccc(Cl)cc1-c1cc(C(=O)NC2CCCCC2)[nH]n1	4	0	0	-3	.	.	.
